# Experimental data of several laboratories.
# Protocols differ between the studies behind these lines.
# CSNK1A1: Casein kinase I isoform alpha (CSNK1A1, Homo sapiens, UniProt P48729)
# HDAC10: Polyamine deacetylase HDAC10 (HDAC10, Homo sapiens, UniProt Q969S8)
# PLA2G6: 85/88 kDa calcium-independent phospholipase A2 (PLA2G6, Homo sapiens, UniProt O60733)
# SLC22A2: Solute carrier family 22 member 2 (SLC22A2, Homo sapiens, UniProt O15244)
# HDAC7: Histone deacetylase 7 (HDAC7, Homo sapiens, UniProt Q8WUI4)
# SLC22A12: Solute carrier family 22 member 12 (SLC22A12, Homo sapiens, UniProt Q96S37)
SMILES,target,read-out,mode,method,cells,setting,IC50 [nM]
CC(=O)N[C@@H](CC(C)C)C(=O)N[C@@H](CC(C)C)C(=O)N[C@H](C=O)CCCNC(=N)N,"Kallikrein-1 (KLK1, Homo sapiens, UniProt P06870)",enzyme activity,inhibitor,,,,3900
Cn1cc(-c2ccnc3ccccc23)c(-c2ccccn2)n1,CSNK1A1,enzyme activity,inhibitor,ADP detection,,,1500
O=C1CCC(c2ccc(OCC(=O)OCCCCc3cn(CCCCCCN4CCc5c(c6ccccc6n5Cc5ccc(C(=O)NO)cc5)C4)nn3)cc2)C(=O)N1 (centres unmarked),HDAC10,enzyme activity,inhibitor,fluorescence,,,15
O=C(CCCCc1ccc(CO)cc1)C(F)(F)C(F)(F)F,PLA2G6,enzyme activity,inhibitor,,,,630
CCCc1ccn2c(-c3ccncc3)c(-c3ccc(F)cc3)nc2c1,CSNK1A1,enzyme activity,inhibitor,ADP detection,,,970
CC(C)NC(=O)COc1cccc(-c2nc(Nc3ccc4[nH]ncc4c3)c3ccccc3n2)c1,SLC22A2,transporter uptake,inhibitor,radiometric,HEK293,,> 1000
Oc1ccn2nc(-c3ccc(F)cc3)c(-c3ccncc3)c2c1,CSNK1A1,enzyme activity,inhibitor,ADP detection,,,840
O=C(NO)c1ccc(Cn2cnc3c(Nc4ccc(Cl)cc4)ncnc32)cc1,HDAC7,enzyme activity,inhibitor,,,,48
CCCS(=O)(=O)NC(=O)c1cc2ccccc2n1Cc1ccc(C2CC2)c2ccccc12,SLC22A12,transporter uptake,inhibitor,radiometric,,,5560
O=C(CCCCCCCCO)C(F)(F)F,PLA2G6,enzyme activity,inhibitor,,,,12700
c1ccc(-c2n[nH]cc2-c2ccncn2)nc1,CSNK1A1,enzyme activity,inhibitor,ADP detection,,,> 30000
COc1ccc(N(Cc2nc(-c3ccc(F)cc3)cs2)C(=O)CCCCCC(=O)NO)cc1,HDAC7,enzyme activity,inhibitor,,,,> 10000
O=C(CNc1cccc2c1C(=O)N(C1CCC(=O)NC1=O)C2=O)NCCCCCCN1CCc2c(c3ccccc3n2Cc2ccc(C(=O)NO)cc2)C1 (centres unmarked),HDAC10,enzyme activity,inhibitor,fluorescence,,,22
O=C(O)CCc1nccc2c3ccccc3n(Cc3ccc(Br)c4ccccc34)c12,SLC22A12,transporter uptake,inhibitor,radiometric,,,13800
Oc1ccc2c(-c3ccncc3)c(-c3ccc(F)cc3)nn2c1,CSNK1A1,enzyme activity,inhibitor,ADP detection,,,1600
Cc1cc(N)c2ccccc2[n+]1CCCCCCCCCC[n+]1c(C)cc(N)c2ccccc21,SLC22A2,transporter uptake,inhibitor,fluorescence,,,88.2
Fc1ccc(Cc2[nH]nc(-c3ccccn3)c2-c2ccnc3ccccc23)cc1,CSNK1A1,enzyme activity,inhibitor,ADP detection,,,11000
Fc1ccc(-c2nc3cc(C4CC4)ccn3c2-c2ccncc2)cc1,CSNK1A1,enzyme activity,inhibitor,ADP detection,,,910
CN(CCCCCCNC(=O)CNc1cccc2c1C(=O)N(C1CCC(=O)NC1=O)C2=O)Cc1cn(Cc2ccc(C(=O)NO)cc2)c2ccccc12 (centres unmarked),HDAC10,enzyme activity,inhibitor,fluorescence,,,7
O=C(NS(=O)(=O)C1CC1)c1cc2ccccc2n1Cc1ccc(C2CC2)c2ccccc12,SLC22A12,transporter uptake,inhibitor,radiometric,,,5800
Fc1ccc(-c2nn3cc(C(F)(F)F)ccc3c2-c2ccncc2)cc1,CSNK1A1,enzyme activity,inhibitor,ADP detection,,,> 15000
CC(C)(O)c1coc(S(=O)(=O)NC(=O)c2cc3ccccc3n2Cc2ccc(Br)c3ccccc23)c1,SLC22A12,transporter uptake,inhibitor,radiometric,,,9760
CCc1oc2cc(F)ccc2c1C(=O)c1cc(Br)c(O)c(Br)c1,SLC22A12,transporter uptake,inhibitor,radiometric,,oocytes,18
c1coc(-c2n[nH]cc2-c2ccnc3ccccc23)c1,CSNK1A1,enzyme activity,inhibitor,ADP detection,,,3400
Fc1ccc(-c2nn3cc(F)ccc3c2-c2ccncc2)cc1,CSNK1A1,enzyme activity,inhibitor,ADP detection,,,2400
CN1CCC(CNc2ccc3ncc(-c4cccc(OC(F)(F)F)c4)n3n2)CC1,"Beta-2 adrenergic receptor (ADRB2, Homo sapiens, UniProt P07550)",cAMP,antagonist,,,,8310
O=C(c1ccc(OCCN2CCCCC2)cc1)c1c(-c2ccc(O)cc2)sc2cc(O)ccc12,"Angiotensin-converting enzyme (Mus musculus, UniProt P09470)",enzyme activity,inhibitor,,,,88600
COc1ccc(N(Cc2csc(-c3ccccc3)n2)C(=O)CCCCCC(=O)NO)cc1,HDAC7,enzyme activity,inhibitor,,,,> 10000
c1ccc(-c2[nH]ccc2-c2ccnc3ccccc23)nc1,CSNK1A1,enzyme activity,inhibitor,ADP detection,,,> 30000
